# Shown are actives, neighbours in structure and some others; about 4% of the full set was active somewhere.
# CHO parental Ca: ATP-evoked calcium signal inhibitors, parental CHO, primary screen, counter-screen for OX1R antagonist project, cell-based, fluorescence, Fluo-8 calcium dye; parental CHO-K1, ATP-induced calcium, Fluo-8 fluorescence; inhibition, % at 5.6 µM; actives 0.63% (n = 330,000); AID 463079, 2010;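 active means inhibition above that plate's mean sample inhibition plus 3 SD, cut at about 26% in these data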;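 further: 0% = ATP-challenged DMSO wells and 100% = DMSO wells without ATP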
#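 Test system: untransfected parental CHO cell line. Compound: one dose, 5.6 µM nominal. Detection: intracellular calcium via Fluo-8 no-wash fluorescent dye. Measure: % inhibition. Benchmarks: ATP-challenged DMSO wells low, unchallenged DMSO wells high.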
# OX1R antag-1: antagonists of human orexin 1 receptor (OX1R). OX1R-expressing cells, FRET antagonist read-out. inhibition, % at 6.6 µM. actives 1.8% (n = 330,000). AID 485270, 2010; in the data active means inhibition mostly above about 38%, no sharp cut-off; inactive means mostly below about 40%;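 further: 0% = agonist challenge alone and 100% = reference antagonist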
# Target sequence (O43613 whole entry, looked up): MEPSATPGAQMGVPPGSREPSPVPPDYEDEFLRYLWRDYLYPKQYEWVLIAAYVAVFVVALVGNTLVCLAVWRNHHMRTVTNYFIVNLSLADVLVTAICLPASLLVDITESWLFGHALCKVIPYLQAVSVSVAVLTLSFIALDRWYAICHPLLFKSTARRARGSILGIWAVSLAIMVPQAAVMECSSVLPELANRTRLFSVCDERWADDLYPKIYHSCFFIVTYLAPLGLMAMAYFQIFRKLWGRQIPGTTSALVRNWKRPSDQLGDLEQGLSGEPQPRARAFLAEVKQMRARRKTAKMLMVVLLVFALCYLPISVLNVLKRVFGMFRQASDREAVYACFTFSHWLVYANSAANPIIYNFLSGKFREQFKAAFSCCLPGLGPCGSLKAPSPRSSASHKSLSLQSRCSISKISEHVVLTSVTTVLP
# TAAR1 antag: human TAAR1 antagonists, primary screen, Fluo-8 calcium fluorescence, CHO RD-HGA16 cells. actives 1.5% (n = 360,000). inhibition, % at 3 µM. antagonist. AID 624466, 2012;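 active means inhibition above a per-plate cutoff, the mean inhibition of test compounds on that plate plus 3 SD, cut at about 49% in these data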;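 further: 0% = DMSO plus EC80 beta-PEA response and 100% = DMSO alone without agonist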
# Target sequence (Q96RJ0 whole entry, looked up): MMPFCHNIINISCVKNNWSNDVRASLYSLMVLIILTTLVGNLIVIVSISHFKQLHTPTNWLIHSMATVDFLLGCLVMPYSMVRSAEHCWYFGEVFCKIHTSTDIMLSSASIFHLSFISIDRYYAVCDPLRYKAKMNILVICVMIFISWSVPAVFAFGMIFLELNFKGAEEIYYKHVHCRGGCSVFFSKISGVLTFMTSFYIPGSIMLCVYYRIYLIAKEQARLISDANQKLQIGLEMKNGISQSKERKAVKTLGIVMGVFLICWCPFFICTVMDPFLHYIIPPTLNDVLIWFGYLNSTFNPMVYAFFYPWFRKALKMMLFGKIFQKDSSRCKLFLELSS
#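 Test system: hTAAR1-expressing CHO RD-HGA16 cells, Gα16-coupled; Probe or stimulus: EC80 β-phenethylamine stimulus; Compound dosing: single nominal final test compound concentration of 3 µM; Timing: 140 s kinetic read after compound, 140 s after agonist; Signal: Fluo-8 calcium-sensitive fluorescence; Measure: % inhibition of agonist calcium response; Controls: DMSO and EC80 PEA controls.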
# TAAR1 ag: human TAAR1 agonists, primary screen, Fluo-8 calcium fluorescence, CHO RD-HGA16 cells; AID 624467, 2012; activation, % at 3 µM; actives 0.99% (n = 360,000); vehicle wells 0%, saturating PEA agonist 100%;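 active means activation above the mean activation of all test compounds in the run plus 3 SD, cut at about 38% in these data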
#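 System: CHO-derived RD-HGA16 cells with stable Gα16 and human TAAR1 / Times: 17-24 h plating, Fluo-8 75 min 37 °C, 30 min RT / Technique: calcium-sensitive Fluo-8 signal, excitation 470-495, emission 515-575 nm / Measure: % activation relative to PEA EC100 response / Benchmarks: DMSO and PEA EC100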
# OX1R antag-2: OX1R (HCRTR1) antagonists, primary screen, fluorescence, CHO/OX1R cells, Fluo-8 calcium, orexin A; Orexin/Hypocretin receptor type 1 (Homo sapiens), O43613; Fluo-8 calcium fluorescence; inhibition, % at 5 µM; actives 0.43% (n = 330,000); AID 434989, 2010;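 active means inhibition above its plate's threshold, mean inhibition of all tested compounds on the plate plus 3 SD, cut at about 37% in these data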;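 further: 0% = orexin A challenge wells and 100% = SB-334867-A antagonist wells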
# OX1R Fluo8 conf: OX1R (HCRTR1) antagonists, confirmation, fluorescence, CHO/OX1R cells, Fluo-8 calcium, orexin A | shares compounds with OX1R antag-2 | orexin A calcium Fluo-8 fluorescence | inhibition, % at 5 µM | actives 38% (n = 1,100) | AID 492963, 2010; in the data active means inhibition above about 29%;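 further: 0% = agonist challenge alone and 100% = reference antagonist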
# CHO Ca triplic: ATP-evoked calcium inhibition in parental CHO, counter-screen for OX1R antagonist project, cell-based, fluorescence, CHO-K1, triplicate. shares compounds with OX1R antag-2. ATP-induced calcium, Fluo-8 fluorescence. inhibition, % at 5.6 µM. actives 9.3% (n = 1,100). AID 492965, 2010;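 active means inhibition above a per-plate limit, the mean inhibition of that plate's test compounds plus 3 SD, cut at about 25% in these data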;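 further: 0% = ATP challenge with DMSO and 100% = DMSO without ATP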
# OX1R HTRF confirm: OX1R (HCRTR1) antagonists, confirmation, cell-based, HTRF | shares compounds with OX1R antag-1 | OX1R-expressing cells, HTRF antagonist assay | inhibition, % at 6.6 µM | actives 49% (n = 1,800); in the data active means inhibition above about 55%;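 further: CHO cells expressing OX1R stimulated with orexin A at about EC80; 0% = agonist challenge alone and 100% = reference antagonist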
# CHO-K1 HTRF: signal inhibition in parental CHO-K1 cells, counter-screen for OX1R antagonist project, cell-based, HTRF. shares compounds with OX1R antag-1. HTRF counterscreen. inhibition, % at 6.6 µM. actives 48% (n = 1,800). AID 493232, 2011; in the data active means inhibition above about 17%;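 further: 0% = agonist challenge with vehicle and 100% = vehicle alone without agonist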
# nonsel antag count: nonselective antagonists in TAAR1 counter-screen cells, counter-screen for hTAAR1 antagonist project, cell-based, fluorescence, calcium. shares compounds with TAAR1 antag. counterscreen cell line, antagonist mode. inhibition, % at 3 µM. actives 77% (n = 2,400). AID 651780, 2012; in the data active means inhibition above about 22%;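 further: CHO-Ga16 host cells stimulated with ATP at an EC80 level; 0% = agonist EC80 plus vehicle and 100% = vehicle without agonist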
# TAAR1 ant conf: human TAAR1 antagonists, retest of hits, confirmation, cell-based, fluorescence. shares compounds with TAAR1 antag. TAAR1-expressing cells, fluorescence antagonist read-out. inhibition, % at 3 µM. actives 40% (n = 2,400); in the data active means inhibition above about 49%;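 further: CHO-Ga16 host cells challenged with agonist PEA near its EC80; 0% = agonist at EC80 plus vehicle and 100% = vehicle with no agonist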
# Ga16 ag counter-1: calcium activation in Ga16-expressing cells, counter-screen for TAAR1 antagonist project, cell-based, fluorescence | shares compounds with TAAR1 antag | agonist counterscreen | activation, % at 3 µM | actives 18% (n = 2,400); in the data active means activation above about 12%;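 further: 0% = vehicle wells and 100% = saturating stimulus response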
# TAAR1 ag count: TAAR1 activation by candidate antagonists – cell-based, fluorescence, counter-screen for TAAR1 antagonist project. shares compounds with TAAR1 antag. hTAAR1 cell line, agonist mode. activation, % at 3 µM. actives 2% (n = 2,400). AID 651955, 2012; in the data active means activation above about 37%;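 further: CHO cells stably expressing TAAR1 with calcium dye readout; 0% = DMSO vehicle and 100% = full agonist response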
# TAAR1 ag confirm: human TAAR1 agonists, retest of hits, confirmation, Fluo-8 calcium fluorescence, CHO RD-HGA16 cells; shares compounds with TAAR1 ag; scaled: DMSO 0%, maximal phenethylamine 100%; activation, % at 3 µM; actives 82% (n = 2,400); AID 651783, 2012;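 active means activation above a cutoff set at the run's mean compound activation plus 3 SD, cut at about 39% in these data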
# Ga16 ag counter-2: nonselective calcium mobilization agonists, CHO-Ga16 cells, counter-screen for hTAAR1 agonist project, cell-based, fluorescence, CHO-Ga16 parental line; Fluo-8 calcium fluorescence; normalized to maximal ATP response, DMSO zero; activation, % at 3 µM; shares compounds with TAAR1 ag; AID 651787, 2012; actives 50% (n = 2,400);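 active means activation above the run cutoff, the mean activation over all tested wells plus 3 SD, cut at about 12% in these data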;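 further: 0% = DMSO wells and 100% = maximal ATP response on the peak over basal ratio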
# TAAR1 desensitize: TAAR1 desensitization by agonist hits, confirmation, counter-screen for TAAR1 agonist project, cell-based, fluorescence, tachyphylaxis. actives 46% (n = 2,400). CHO RD-HGA16 hTAAR1, Fluo-8 calcium, beta-PEA response inhibition. shares compounds with TAAR1 ag. inhibition, % at 3 µM;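 active means inhibition above the run cutoff, the mean inhibition of all test compounds plus 3 SD, cut at about 49% in these data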;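 further: beta-PEA stimulus applied at its EC80; loss of beta-PEA calcium signal after compound pretreatment read as receptor desensitization; 0% = DMSO with beta-PEA at EC80 and 100% = DMSO alone without agonist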
# Ga16 nonsel ant: inhibition of ATP-evoked calcium response in CHO-Ga16 cells, counter-screen for TAAR1 agonist project, cell-based, fluorescence; shares compounds with TAAR1 ag; actives 39% (n = 2,400); inhibition, % at 3 µM; CHO-Ga16 ATP-induced calcium, Fluo-8 fluorescence;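 active means inhibition above the plate's mean compound inhibition plus 3 SD, computed per plate, cut at about 22% in these data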;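 further: 0% = EC80 ATP with DMSO and 100% = DMSO wells without ATP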
# The depositor's hits bear a star; . = no result given.
SMILES,CHO parental Ca,OX1R antag-1,TAAR1 antag,TAAR1 ag,OX1R antag-2,OX1R Fluo8 conf,CHO Ca triplic,nonsel antag count,TAAR1 ant conf,Ga16 ag counter-1,TAAR1 ag count,others
O=C(NCCN1C(=O)S/C(=C\c2ccccc2)C1=O)c1cc(S(=O)(=O)N2CCOCC2)c(Cl)cc1Cl,19,34,78*,25,30,59*,4,50*,70*,19*,18,
CCOC(=O)C1=C(C)N(C[C@@H]2CC[C@@H](Cc3ccc(-c4ccccc4)cc3)O2)C(=O)NC1C1CC1 (stereo partly drawn),12,34*,4,2,51*,10,-18,.,.,.,.,OX1R HTRF confirm=28;CHO-K1 HTRF=1
CCN(C[C@H]1N[C@@](CC)(C(=O)OC)[C@H]2C(=O)N(C)C(=O)[C@@H]12)C(=O)NC(C)C,-5,-2,-1,0,1,.,.,.,.,.,.,
NC(=O)C1CN(C(=O)c2cccc(S(=O)(=O)N3CCc4ccccc43)c2)c2ccccc2O1 (stereo not drawn),-12,69*,-1,11,52*,37*,-16,.,.,.,.,OX1R HTRF confirm=67*;CHO-K1 HTRF=-3
O=C(N/N=C/c1ccco1)c1cc(-c2ccc3ccccc3c2)n[nH]1,-1,42,71*,48*,44*,5,-3,.,.,.,.,TAAR1 ag confirm=67*;Ga16 ag counter-2=53*;TAAR1 desensitize=96*;Ga16 nonsel ant=88*
CC(C)C(=O)N1CCN(c2ccc(NC(=O)COc3ccccc3[N+](=O)[O-])cc2)CC1,8,51,73*,31,28,27,4,55*,76*,20*,21,
COc1ccc(C(=O)NNC(=S)NC(=O)c2ccco2)cc1,3,8,13,59*,31,6,19,.,.,.,.,TAAR1 ag confirm=66*;Ga16 ag counter-2=39*;TAAR1 desensitize=16;Ga16 nonsel ant=13
O=C(Cn1nc(-c2ccccc2)ccc1=O)Nc1ccc(-n2cnnn2)cc1,-2,28,35,1,8,.,.,.,.,.,.,
C=CCNc1nc(N(c2ccccc2)c2ccccc2)nc(-n2ccnc2)n1,3,10,95*,37,19,88*,13,47*,84*,10,18,
COc1cc(/C=C/C(=O)CC(=O)/C=C/c2ccc(O)c(OC)c2)ccc1O,23,10,69*,36,34,31*,30*,48*,50*,28*,18,
COc1ccccc1NS(=O)(=O)c1ccc(NC(=O)N2CCCCC2)cc1,3,14,-9,8,-5,.,.,.,.,.,.,
CCOC(=O)c1cccc(Nc2nc(-c3cccnc3)nc3ccccc23)c1,-19,60,41,18,-10,.,.,.,.,.,.,
Cc1ccccc1-n1nnnc1SCc1csc(-c2ccccc2)n1,6,53,70*,16,31,19,-14,28*,43,7,7,
Cc1cc(C)c(C)c(S(=O)(=O)N2CCN(C(=O)c3cc(S(=O)(=O)N4CCOCC4)ccc3F)CC2)c1C,-2,6,26,12,-16,.,.,.,.,.,.,
CCSC1=C(C#N)C(c2ccccc2Cl)C(C(=O)c2cccs2)C(O)(C(F)(F)F)N1 (stereo not drawn),-6,95*,-11,0,95*,77*,-13,.,.,.,.,OX1R HTRF confirm=89*;CHO-K1 HTRF=0
CCn1nc(C(=O)Nc2cccc3ccccc23)c(Cl)c1Cl,-25,20,0,8,35,-12,-21,.,.,.,.,
COc1cc(CN2CC(=O)N(c3ccccc3Cl)C2=S)cc(OC)c1OC,1,39,75*,25,39,68*,1,49*,66*,14*,18,
CCc1sc(C(=O)Nc2ccc3nc(C)sc3c2)cc1C,-23,81*,-1,2,65*,53*,-21,.,.,.,.,OX1R HTRF confirm=90*;CHO-K1 HTRF=16
O=C(NCc1ccccc1)[C@@H]1CCCN1C(=O)[C@H]1CCCN1C(=O)c1ccc(Cl)cc1,.,.,-29,0,.,.,.,.,.,.,.,
Cc1ccc2nc(CN(C)C(=O)[C@@H](Cc3ccccc3)NC(=O)[C@H]3O[C@@H](n4cnc(C(N)=O)n4)[C@H](O)[C@@H]3O)[nH]c2c1,.,.,-21,0,.,.,.,.,.,.,.,

# High-throughput results deposited in PubChem by The Scripps Research Institute Molecular Screening Center.
